Rows were chosen to be rich in hits. Some 3.8% of all compounds tested hit in one or more screens of this group.
KCNK3 block: human KCNK3 channel inhibition, primary screen | O14649 | CHO-KCNK3 thallium flux, FluxOR fluorescence; hits give low values | B-score at 10 µM | hit rate 0.84% among 340,000 | AID 602410;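 active = B-score under library mean minus 4 SD, starting fluorescence ratio at most library mean plus 5 SD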;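 note: more negative B-score means stronger inhibition of thallium flux through KCNK3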
KCNQ1 pot: potentiators or activators of human KCNQ1 potassium channel; CHO-K1 KCNQ1, thallium flux FluxOR fluorescence; hits give high values; B-score at 10 µM; AID 2648; hit rate 0.35% among 310,000; P51787;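 active = fluorescence ratio B-score, a plate-corrected score, at least three library SD, with initial intensity B-score within 5 SD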
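Assay system: CHO-K1 cells stably expressing KCNQ1; Medium: assay buffer with matched DMSO; Also added: K+/Tl+ depolarizing stimulus; Dosing: single dose; Timing: dye 90 min, compound 20 min, room temperature; Measured by: kinetic FluxOR thallium fluorescence, 10-s 1-Hz baseline, 110-s post-stimulus read; Read-out: peak-minus-minimum fluorescence over initial fluorescence, negative-control normalized, B-scored.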
Kir21 block: Kir2.1 (mouse) channel inhibition | P35561 | HEK293-Kir2.1, FluxOR thallium flux fluorescence; hits give low values | B-score at 10 µM | hit rate 0.85% among 310,000;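 active = fluorescence ratio B-score at or below minus 3 SD of library scores, with starting-brightness B-score within 2 SD, cut at about -4.2 in these data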;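 note: channel flux triggered by added potassium and thallium sulfate stimulus; B-score of peak minus minimum fluorescence over baseline after thallium stimulus; more negative B-score means stronger Kir2.1 block with less thallium influx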
hERG protect: compounds protecting human hERG from proarrhythmic drug block | activation (rescue from dofetilide block), less the hit threshold, % at 10 µM | CHO-hERG, FluxOR thallium flux, dofetilide IC70 present | hit rate 0.51% among 310,000 | AID 1511 | Q12809;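 active = activation above the mean of controls blocked by dofetilide plus 5 SD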;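 note: thallium influx through hERG after potassium depolarization seen as dye fluorescence rise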
KCNQ1 inh: inhibitors of human KCNQ1 potassium channel. P51787. CHO-K1 KCNQ1, FluxOR thallium flux fluorescence; hits give high values. B-score at 10 µM. hit rate 1.3% among 310,000;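 active = compounds whose thallium flux B-score, printed positive for inhibition, exceeds three library SD while starting fluorescence stays within three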;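 note: channel opened by potassium depolarization with thallium stimulus after 20 min compound exposure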
KCNK9 block: inhibitors of human KCNK9 two-pore domain potassium channel. HEK293 KCNK9, FluxOR thallium flux fluorescence; hits give low values. B-score at 10 µM. hit rate 1.2% among 310,000. AID 488922;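 active = ratio B-score over 3 SD below the library mean, with starting fluorescence within 5 SD of its mean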;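 note: negative B-score means less thallium flux so channel inhibition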
Numbers stand for hits; - = inactive; . = not tested or not shown.

SMILES	KCNK3 block	KCNQ1 pot	Kir21 block	hERG protect	KCNQ1 inh	KCNK9 block
COc1ccc(-c2cn3c(C)c(C(=O)N4CCCc5ccccc54)sc3n2)cc1	-	-	-	-	6	-
Oc1c(Br)cc(Br)cc1C=Nc1cccnc1	-	15	-	-	-	-
COc1ccc(CCN(C)C(=O)c2cc(S(=O)(=O)N3CCCCCC3)ccc2OC)cc1OC	-	-	-	-	-	-
CC(=O)C1=C(C)NC(SCC(=O)c2ccc(Cl)cc2)=C(C#N)C1c1ccco1 (stereo not given)	-	-	-	-	-	-15
OC(CNCCc1ccc(C(F)(F)F)cc1)COc1ccc2ccccc2c1 (stereo not given)	-	-	-	-	-	-
CC1(C)CC(=O)C2=C(C1)OC1=C(C(=O)CC(C)(C)C1)C2c1ccc(O)cc1O	-	-	-	-	7	-7
O=C(NC(=S)Nc1ncc(Br)cc1Br)c1ccccc1	-	7	-	-	-	-
O=C(NNC(=S)Nc1cccc(Cl)c1)c1ccccc1OC(F)F	-	-	-	-	9	-
CNC(=S)Nc1ccc(C)cc1	-	-	-	-	-	-
O=C(c1nc[nH]c1C(=O)N1CCc2ccccc2C1)N1CCc2ccccc2C1	-	.	.	.	.	.
Cc1sc2nc[nH]c(=S)c2c1-c1ccccc1	-	12	-	20	-	-
O=C(NCc1ccccc1Cl)C1CCC(CNc2nc(=S)[nH]c3ccccc23)CC1 (stereo not given)	-	-	-	5.6	-	-
CCCCCCC[C@@H](C/C=C/CCC(=O)N(C)C/C(=C/Cl)C/C(=C\C(=O)N1CC(OC)=CC1=O)OC)OC	-8.8	.	.	.	.	.
CCc1nc(C)cn1S(=O)(=O)c1cc(Br)c(C)cc1OC	-	-	-12	-	-	-
COc1ccc(Cc2nc(C(=O)Nc3ccc(Cl)cc3)cs2)cc1	-18	-	-	-	-	-
O=C(Nc1ccccc1F)NC1CC1	-	-	-	5.8	-	-
CCOC(=O)C1=C(C)OC(N)=C(C#N)C1c1c(C)nn(-c2ccc(C)cc2)c1Cl (stereo not given)	.	-	-	-	-	-9.8
COc1ccc(Br)cc1CN(C)CC(=O)Nc1cc(Cl)ccc1Cl	-	-	-5.7	-	-	-
O=c1c2ccccc2nc2n1C(CBr)CN2 (stereo not given)	-	-	-	-	-	-
N#Cc1ccc(NC(=O)CSc2cn[nH]n2)cc1	-	-	-	-	-	-
CC(C)(C)c1cc(C(=O)NNc2ccc(OC(F)(F)F)cc2)n(Cc2ccccc2)n1	-	-	-	-	-	-8
CC[n+]1c(/C=C/Nc2ccccc2)oc2ccccc21	-	-	-	-	-	-
O=C(NC(=S)N(CCCCO)C1CCCCC1)c1sc2ccccc2c1Cl	-	31	-	18	-	-
CN1CCN(S(=O)(=O)c2cccc(C(=O)N(C)CC(=O)Nc3ccc(Cl)c(Cl)c3)c2)CC1	-	.	.	.	.	.
CCOc1ccc(-c2c[n+]3c(n2-c2ccccc2)CCCCC3)cc1	-	-	-	-	7	-
SMILES	KCNK3 block	KCNQ1 pot	Kir21 block	hERG protect	KCNQ1 inh	KCNK9 block
Cc1ccc(C)c(Oc2cc(NC(=O)CCCn3nc(C)c([N+](=O)[O-])c3C)cc([N+](=O)[O-])c2)c1	-	-	-	-	-	-7.7
CC[C@H](C)Cc1cn([C@@H](CCCCNC(=O)OC(C)(C)C)C(=O)NCCCCCCCCCCC(=O)N2CCN(C(=O)OC(C)(C)C)CC2)nn1	-	.	.	.	.	.
CCN1CCN(Cc2ccc(NC(=O)c3ccc(C)c(NC(=O)C(=O)c4c[nH]c5ccccc45)c3)cc2C(F)(F)F)CC1	-	-	-	-	12	-
COc1ccc(C(=O)OC(COc2ccccc2)Cn2ccnc2)cc1 (stereo not given)	-	-	-7	-	-	-
COc1ccc(S(=O)(=O)N2CCCCC2)cc1NC(=O)C1COc2ccccc2O1 (stereo not given)	-	-	-	-	-	-
COc1ccc(-n2ccnc2SCC(=O)NC2CCCC2)cc1	-	.	.	.	.	.
O=C(Cc1ccccc1[N+](=O)[O-])NCCCc1ccccc1	-	-	-	-	-	-
CC(=O)NC(Cc1ccc(C)cc1)C(=O)NC1CCN(C(=O)NCc2ccccc2)CC1 (stereo not given)	-	-	-	-	-	-
O=C(COC(=O)C1(c2ccc(Cl)cc2)CCCC1)N1CCc2ccccc21	-	-	-	-	-	-
COc1ccccc1CNS(=O)(=O)c1cc(C)ccc1OC	-	-	-5.6	-	-	-
Cc1ccc(-c2ocnc2C(=O)Nc2ccccc2NC(=O)c2ccccn2)cc1	-	-	-	-	-	-
CSc1nc(NCc2ccco2)c2ccccc2n1	-	-	-	-	-	-
Cc1cc(C)c2sc(NNC(=O)c3ccc(S(=O)(=O)N4CCc5ccccc5C4)cc3)nc2c1	-	-	-	-	7	-
O=C(Nc1nc2n(n1)C(c1ccccc1)CC(c1ccc(Cl)cc1)N2)c1ccco1 (stereo not given)	-	-	-	-	-	-6.9
CCC(CO)Oc1cc(NC(=O)c2ccc(OC)cc2)c2ncn(C(C)C)c2c1 (stereo not given)	-	.	.	.	.	.
CCOC(=O)c1nn(-c2ccc(Cl)cc2Cl)c(=N)c(C#N)c1C	.	-	-	-	6	-
COc1ccc(C)cc1NC(=O)C(OC(=O)CNC(=O)c1ccc(Oc2ccccc2)cc1)c1ccccc1 (stereo not given)	-	-	-	-	-	-7.94
Cc1c(C#N)c(O)[nH]c(=O)c1N=Nc1ccc(Br)cc1C(=O)O	-	-	-	4.6	-	-
O=C(Nc1cccc(S(=O)(=O)NCc2ccco2)c1)c1cc(-c2ccc(F)cc2)nc2ccccc12	-	-	-	-	7	-
S=C(N/N=C/c1ccccc1Cl)Nc1cccc(Cl)c1Cl	-	12	-	9.8	-	-
S=C(Nc1cccc(Br)c1)c1ccccc1	-	-	-	-	-	-
Cn1c(=O)c2c(nc(CN3CCN(C(c4ccccc4)c4ccccc4)CC3)n2CCCO)n(C)c1=O	-	-	-	-	-	-
Cc1cc(-c2csc3nc[nH]c(=S)c23)cc(C)c1C	-	45	-	8.1	-	-
COC(=O)C1=Cc2cc(OC)cc([N+](=O)[O-])c2OC1N1CCOCC1 (stereo not given)	-	-	-	-	-	-
Cc1ccccc1-c1nnc(SCC(=O)NC2CCCCC2)o1	-	-	-	-	-	-
CC(C)Cn1c(N)c(C(=O)COC(=O)c2ccc(Cl)cc2)c(=O)n(C)c1=O	-	-	-	-	-	-
